In ChEMBL document CHEMBL3779892, “Increasing the binding affinity of VEGFR-2 inhibitors by extending their hydrophobic interaction with the active site: Design, synthesis and biological evaluation of 1-substituted-4-(4-methoxybenzyl)phthalazine derivatives” (Eur J Med Chem, 2016):

Assays:
Format in all cases: functional
[1] = Growth inhibition of human BT549 cells at 10 uM after 48 hrs by sulforhodamine B assay; conditions: BT-549, 48 h, read-out: GI
In short: (§1)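 Run at NCI on the 60-line panel. Cells grown in RPMI 1640 with 5% FBS and 2 mM L-glutamine, plated at 5000–40,000 cells/well by doubling time, and held 24 h at 37 °C before dosing. Drug (DMSO stock) given at a single final 10 µM in triplicate wells for 48 h. Adherent cells fixed with cold TCA (10% final), suspension cells with 16% TCA. SRB stain read at 515 nm. Percent growth from Tz, C and Ti.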

T47D = assay: Growth inhibition of human T47D cells at 10 uM after 48 hrs by sulforhodamine B assay; conditions: read-out: GI
In short: (§2)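 NCI-60 panel, adherent cells grown in RPMI 1640 with 5% FBS and 2 mM L-glutamine, plated at 5000–40,000 cells/well and preincubated 24 h at 37 °C, 5% CO2. 10 µM final compound from DMSO stock, triplicate wells, 48 h. Fixed with cold TCA (10% final, 60 min, 4 °C) and stained with 0.4% SRB. Absorbance read at 515 nm; growth calculated against time-zero and control wells.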

MDA-MB-231 = assay: Growth inhibition of human MDA-MB-231 cells at 10 uM after 48 hrs by sulforhodamine B assay; conditions: MDA-MB-231, 48 h, read-out: GI; in short: as §1
CCRF-CEM = assay: Growth inhibition of human CCRF-CEM cells at 10 uM after 48 hrs by sulforhodamine B assay; conditions: read-out: GI; in short: as §1
K562 = assay: Growth inhibition of human K562 cells at 10 uM after 48 hrs by sulforhodamine B assay; conditions: K562, 48 h, read-out: GI; in short: as §1
[2] = Growth inhibition of human MOLT4 cells at 10 uM after 48 hrs by sulforhodamine B assay; conditions: MOLT-4, 48 h, read-out: GI; in short: as §1
NCI-H460 = assay: Growth inhibition of human NCI-H460 cells at 10 uM after 48 hrs by sulforhodamine B assay; conditions: NCI-H460, 48 h, read-out: GI; in short: as §1
[3] = Growth inhibition of human COLO205 cells at 10 uM after 48 hrs by sulforhodamine B assay; conditions: COLO 205, 48 h, read-out: GI; in short: as §1
HT-29 = assay: Growth inhibition of human HT-29 cells at 10 uM after 48 hrs by sulforhodamine B assay; conditions: HT-29, 48 h, read-out: GI; in short: as §1
[4] = Growth inhibition of human SNB19 cells at 10 uM after 48 hrs by sulforhodamine B assay; conditions: SNB-19, 48 h, read-out: GI; in short: as §1
U-251 = assay: Growth inhibition of human U251 cells at 10 uM after 48 hrs by sulforhodamine B assay; conditions: U-251, 48 h, read-out: GI; in short: as §2
Malme-3M = assay: Growth inhibition of human MALME-3M cells at 10 uM after 48 hrs by sulforhodamine B assay; conditions: read-out: GI; in short: as §1
[5] = Growth inhibition of human IGROV1 cells at 10 uM after 48 hrs by sulforhodamine B assay; conditions: IGROV-1, 48 h, read-out: GI; in short: as §1
[6] = Growth inhibition of human OVCAR3 cells at 10 uM after 48 hrs by sulforhodamine B assay; conditions: OVCAR-3, 48 h, read-out: GI; in short: as §1
[7] = Growth inhibition of human OVCAR4 cells at 10 uM after 48 hrs by sulforhodamine B assay; conditions: OVCAR-4, 48 h, read-out: GI; in short: as §1
[8] = Growth inhibition of human OVCAR8 cells at 10 uM after 48 hrs by sulforhodamine B assay; conditions: OVCAR-8, 48 h, read-out: GI; in short: as §1
[9] = Growth inhibition of human SKOV3 cells at 10 uM after 48 hrs by sulforhodamine B assay; conditions: SK-OV-3, 48 h, read-out: GI; in short: as §1
786-0 = assay: Growth inhibition of human 786-0 cells at 10 uM after 48 hrs by sulforhodamine B assay; conditions: 786-0, 48 h, read-out: GI; in short: as §1
A498 = assay: Growth inhibition of human A498 cells at 10 uM after 48 hrs by sulforhodamine B assay; conditions: A498, 48 h, read-out: GI; in short: as §1
SN12C = assay: Growth inhibition of human SN12C cells at 10 uM after 48 hrs by sulforhodamine B assay; conditions: read-out: GI; in short: as §1
[10] = Growth inhibition of human TK10 cells at 10 uM after 48 hrs by sulforhodamine B assay; conditions: TK-10, 48 h, read-out: GI; in short: as §2
[11] = Growth inhibition of human UO31 cells at 10 uM after 48 hrs by sulforhodamine B assay; conditions: UO-31, 48 h, read-out: GI; in short: as §2
MCF7 = assay: Growth inhibition of human MCF7 cells at 10 uM after 48 hrs by sulforhodamine B assay; conditions: MCF7, 48 h, read-out: GI; in short: as §1

Row | Compound | inhibition of growth at 10 µM [1] [%] | inhibition of growth at 10 µM (T47D) [%] | inhibition of growth at 10 µM (MDA-MB-231) [%] | inhibition of growth at 10 µM (CCRF-CEM) [%] | inhibition of growth at 10 µM (K562) [%] | inhibition of growth at 10 µM [2] [%] | inhibition of growth at 10 µM (NCI-H460) [%] | inhibition of growth at 10 µM [3] [%] | inhibition of growth at 10 µM (HT-29) [%] | inhibition of growth at 10 µM [4] [%] | inhibition of growth at 10 µM (U-251) [%] | inhibition of growth at 10 µM (Malme-3M) [%] | inhibition of growth at 10 µM [5] [%] | inhibition of growth at 10 µM [6] [%] | inhibition of growth at 10 µM [7] [%] | inhibition of growth at 10 µM [8] [%] | inhibition of growth at 10 µM [9] [%] | inhibition of growth at 10 µM (786-0) [%] | inhibition of growth at 10 µM (A498) [%] | inhibition of growth at 10 µM (SN12C) [%] | further results
1 | COc1ccc(Cc2nnc(Nc3ccc(NC(=O)Nc4ccccc4Cl)cc3)c3ccccc23)cc1 | < 30 | 52 | < 30 | < 30 | < 30 | < 30 | < 30 | < 30 | < 30 | < 30 | < 30 | < 30 | < 30 | < 30 | < 30 | < 30 | < 30 | 41 | 44 | < 30 | inhibition of growth at 10 µM [10]: < 30%; inhibition of growth at 10 µM [11]: < 30%; inhibition of growth at 10 µM (MCF7): 32%
2 | COc1ccc(Cc2nnc(Nc3cccc(C(F)(F)F)c3)c3ccccc23)cc1 | < 30 | 56 | 46 | 39 | 49 | 60 | 50 | < 30 | 49 | 45 | 44 | < 30 | 37 | 48 | 31 | 35 | < 30 | 33 | 40 | 46 | inhibition of growth at 10 µM [10]: < 30%; inhibition of growth at 10 µM [11]: 66%; inhibition of growth at 10 µM (MCF7): 35%
3 | COc1ccc(Cc2nnc(Nc3ccc(NC(=O)Nc4cccc(C(F)(F)F)c4)cc3)c3ccccc23)cc1 | < 30 | < 30 | < 30 | 35 | < 30 | 37 | < 30 | < 30 | < 30 | 30 | 30 | < 30 | < 30 | < 30 | < 30 | < 30 | < 30 | 41 | < 30 | < 30 | inhibition of growth at 10 µM [10]: < 30%; inhibition of growth at 10 µM [11]: < 30%; inhibition of growth at 10 µM (MCF7): < 30%
4 | COc1ccc(Cc2nnc(Nc3ccc(NC(=O)Nc4cccc(OC)c4)cc3)c3ccccc23)cc1 | < 30 | < 30 | < 30 | < 30 | < 30 | < 30 | < 30 | < 30 | < 30 | < 30 | 32 | < 30 | < 30 | < 30 | < 30 | < 30 | < 30 | 42 | < 30 | < 30 | inhibition of growth at 10 µM [10]: < 30%; inhibition of growth at 10 µM [11]: < 30%; inhibition of growth at 10 µM (MCF7): < 30%
